Laboratory results reported in ChEMBL document CHEMBL5338743, “Identification of a Selective SCoR2 Inhibitor That Protects Against Acute Kidney Injury” (J Med Chem, 2023).
Calls of active or inactive are those of the source. No cut-off for these calls is given here.

Columns and labels:
[1] = tested on: Mus musculus; experiment: In vivo inhibition of AKR1B1 in mouse assessed as reduction in methyl glyoxylate metabolic activity in kidneys at 120 mg/kg body weight, ip administered as single dose into abdomen measured after 18 hrs; assay type: functional, organism-based
[2] = tested on: Mus musculus; experiment: Protection against ischemia/reperfusion induced acute kidney injury in mouse assessed as reduction in sloughed debris in the tubular lumen at 120 mg/kg, ip pretreated for 18 hrs followed by kidney injury surgery and measured after 24 hrs by H and E staining based analysis; assay type: functional, organism-based; conditions: time 42.0 hrs
Method in brief: (§1)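 Mice dosed i.p. 120 mg/kg 18 h before I/R surgery, kidneys harvested 24 h later, H&E-stained. Tubular lysis, brush-border loss and luminal debris scored 0–2 over more than five fields per animal; n=5 mice per group, vehicle controls.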

[3] = tested on: Mus musculus; experiment: Protection against ischemia/reperfusion induced acute kidney injury in mouse assessed as reduction in PKM2 activity in kidney at 120 mg/kg, ip pretreated for 18 hrs followed by kidney injury surgery and measured after 24 hrs by colorimetric pyruvate kinase activity assay; conditions: time 42.0 hrs
[4] = In vivo inhibition of SCoR2 in ischemia/reperfusion induced acute kidney injury mouse model assessed as reduction in SNO-CoA metabolic activity in kidneys at 120 mg/kg, ip pretreated for 18 hrs followed by kidney injury surgery and measured after 24 hrs relative to control; assay type: functional; conditions: time 42 hrs
Method in brief: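 Male mice (9–11 weeks, 25–28 g) dosed i.p. 18 h before renal ischemia–reperfusion surgery under isoflurane; kidneys taken 24 h after reperfusion. Kidney lysate SNO-CoA reductase activity measured with 200 μM SNO-CoA, 100 μM NADPH, 2 min, triplicate assays; DMSO-treated controls.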

[5] = Renal toxicity in mouse assessed as effect on anatomy of cortex at 120 mg/kg, ip treated for 18 hrs under basal conditions by H and E staining based analysis; assay type: organism-based; conditions: in vivo
Method in brief: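 Sham-operated mice given 120 mg/kg i.p. or vehicle; kidney cortex and medulla examined by H&E staining.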

[6] = species: Homo sapiens; experiment: Selectivity index, ratio of IC50 for inhibition of human recombinant AKR1B1 expressed in Escherichia coli BL21-CodonPlus competent cells to IC50 for inhibition of human recombinant SCoR2 expressed in Escherichia coli BL21-CodonPlus competent cells
Method in brief: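 Purified enzyme at 200 nM (SCoR2 with 100 μM SNO-CoA; AKR1B1 with 100 μM methylglyoxylate) in 50 mM phosphate pH 7.0 with serial inhibitor dilutions; started with 100 μM NADPH, 2 min. Rate from 340 nm decrease, normalized to 20 nM protein activity; IC50 fitted, n=3. Selectivity taken as AKR1B1/SCoR2 IC50 ratio.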

[7] = tested on: Mus musculus; experiment: In vivo inhibition of SCoR2 in C57BL/6J mouse assessed as reduction in SNO-CoA metabolic activity in heart at 120 mg/kg body weight, ip administered as single dose into abdomen measured after 18 hrs; assay type: functional, organism-based
Method in brief: (§2)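 Single i.p. injection into the mouse abdomen, DMSO vehicle; organs collected 18 h later. Tissues homogenized in 50 mM phosphate pH 7.0, 150 mM NaCl, EDTA/DTPA, then clarified; lysate started reactions with 200 μM SNO-CoA and 100 μM NADPH, 2 min, NADPH loss monitored, in triplicate. Compared with vehicle and SCoR2−/− kidneys.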

[8] = biological target: T1, Aldo-keto reductase family 1 member A1 (Homo sapiens) (UniProt P14550); experiment: (§3) Binding affinity to C-terminal 6His-tagged human recombinant SCoR2 AKR1A1 expressed in Escherichia coli BL21-CodonPlus competent cells assessed as thermal stability by measuring melting temperature at +/- 250 uM preincubated for 15 mins with NADP+ followed by compound addition and measured after 30 mins by SYPRO orange dye based DSF analysis (reference value: 51.4 degreeC)
T1 sequence (whole entry): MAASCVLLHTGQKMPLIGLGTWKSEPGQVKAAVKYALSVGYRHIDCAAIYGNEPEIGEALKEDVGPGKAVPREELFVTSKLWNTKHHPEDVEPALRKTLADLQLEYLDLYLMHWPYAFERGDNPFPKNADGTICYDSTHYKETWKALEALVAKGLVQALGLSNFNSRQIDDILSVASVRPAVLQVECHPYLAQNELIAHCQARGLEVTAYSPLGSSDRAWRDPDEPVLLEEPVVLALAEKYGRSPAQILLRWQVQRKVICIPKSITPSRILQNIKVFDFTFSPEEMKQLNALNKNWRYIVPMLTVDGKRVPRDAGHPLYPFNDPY
Method in brief: (§4)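 5 μM protein with or without 250 μM NADPH or NADP⁺ and 250 μM inhibitor; cofactor preincubated 15 min, then inhibitor 30 min at room temperature. 10X SYPRO Orange added; temperature ramped 25–70°C in 0.3°C steps. DMSO-matched controls (1%); duplicates.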

[9] = tested on: Mus musculus; experiment: In vivo inhibition of SCoR2 in C57BL/6J mouse assessed as reduction in SNO-CoA metabolic activity in liver at 120 mg/kg body weight, ip administered as single dose into abdomen measured after 18 hrs; assay type: functional, organism-based; method in brief: as §2
[10] = biological target: T1, Aldo-keto reductase family 1 member A1 (Homo sapiens); experiment: Binding affinity to C-terminal 6His-tagged human recombinant SCoR2 AKR1A1 expressed in Escherichia coli BL21-CodonPlus competent cells assessed as melting temperature at +/- 250 uM incubated for 45 mins by SYPRO orange dye based DSF analysis (reference value: 48.3 degreeC); method in brief: as §4
[11] = tested on: Kidney; experiment: Effect on SCoR2 protein expression in kidney of ischemia/reperfusion induced acute kidney injury mouse model at 120 mg/kg, ip pretreated for 18 hrs followed by kidney injury surgery and measured after 24 hrs by Western blot analysis; assay type: functional, organism-based; conditions: time 42.0 hrs
Method in brief: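 Mice given 120 mg/kg i.p. 18 h before I/R surgery; kidneys collected 24 h post-surgery. SCoR2 protein measured by western blot (4–20% gels, overnight primary antibody at 4°C, HRP secondary, ECL) and quantified; n=6, DMSO controls.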

[12] = biological target: T1, Aldo-keto reductase family 1 member A1 (Homo sapiens); experiment: as §3, with “NADPH” for “NADP+”; method in brief: as §4
[13] = In vivo inhibition of SCoR2 in C57BL/6J mouse assessed as reduction in SNO-CoA metabolic activity in kidneys at 120 mg/kg body weight, ip administered as single dose into abdomen measured after 18 hrs relative to control; assay type: functional; method in brief: as §2
[14] = tested on: Mus musculus; experiment: Protection against ischemia/reperfusion induced acute kidney injury in mouse assessed as reduction in tubular lysis at 120 mg/kg, ip pretreated for 18 hrs followed by kidney injury surgery and measured after 24 hrs by H and E staining based analysis; assay type: functional, organism-based; conditions: time 42.0 hrs; method in brief: as §1
[15] = tested on: Mus musculus; experiment: Protection against ischemia/reperfusion induced acute kidney injury in mouse assessed as increase in SNO-PKM2 level in kidney at 120 mg/kg, ip pretreated for 18 hrs followed by kidney injury surgery and measured after 24 hrs by Western blot analysis; assay type: functional, organism-based; conditions: time 42.0 hrs
Method in brief: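 Kidneys from sham or I/R mice (120 mg/kg i.p. or DMSO) homogenized in HEN buffer with MMTS, then SDS/MMTS blocking at 50°C for 20 min and acetone-precipitated. 2 mg lysate captured on thiopropyl-Sepharose with 50 mM ascorbate, 4 h in the dark; no-ascorbate controls. PKM2 detected by western blot and normalized to input PKM2, n=3.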

- Tm [8]: 54.4 °C
- Tm [10]: 46.6 °C
- Tm [12]: 53.4 °C
SMILES: O=C1NC(=O)C2(N1)c1ccccc1-c1ccc(C3CC3)cc12 (stereo not given)
- inhibition [1]: inactive
- Activity [2]: Active
- Activity [3]: Active
- inhibition in vivo at 120 mg/kg [4]: 80%
- Activity [5]: Non-Toxic
- Ratio IC50 [6]: 9.7
- inhibition [7]: Active
- inhibition [9]: Active
- Activity [11]: inactive
- inhibition in vivo at 120 mg/kg [13]: 80%
- Activity [14]: Active
- Activity [15]: Active
